INS-1E GSIS act – GLuc luminescence reporter in INS-1E cells, primary screen for activators of glucose-dependent secretion of insulin; INS-1E GLuc reporter insulin secretion, 2-3 h; activation, % at 16.6 µM; 370,000 compounds, 0.61% hits;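 active = lowest replicate activation of at least 40%, so every replicate reaches that level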;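 note: 0% = median of neutral control wells and 100% = median of IBMX positive control wells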
XiGFP reactiv – activators of inactive X chromosome reactivation, primary screen, imaging, XiGFP fibroblasts, GFP high-content imaging, set 2; XiGFP mouse fibroblasts, % GFP-positive cells imaging, 3 d; cells co-treated with 5-aza-dC sensitizer; scaled so ellipticine positive control = 100%; 360,000 compounds, 0.055% hits; activation, % at 7.58 µM;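 active = mean normalized replicate activation at least 10% and every replicate at or above 10%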;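 note: 0% = median of on-plate neutral control wells and 100% = ellipticine 6 µM median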
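material = 68-5-11 XiGFP fibroblast line | medium = DMEM plus 5-aza-dC sensitizer | schedule = 3 days compound exposure | benchmarks = positive control ellipticine, 6 µM final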
PAX8 inh HTS – inhibitors of PAX8-driven TPO luciferase reporter, primary screen, RMG-I cells, single concentration; SteadyGlo, 24 h; 360,000 compounds, 1.2% hits; inhibition, % at 12.6 µM;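 active = mean replicate inhibition at least 60% with every replicate also reaching 60%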;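 note: luciferase light reporting Pax8 driven TPO promoter activity; plate controls were median of neutral control wells for no effect and mitoxantrone controls for full effect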
PGC1a acetyl inh – inhibitors of PGC1a acetylation signal, primary screen, cell-based, U2OS, AlphaScreen, inhibitor mode | AlphaScreen anti-acetyl-lysine; with virally co-expressed GCN5 acetyltransferase | inhibition, % at 15.6 µM | 350,000 compounds, 0.17% hits;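 active = every replicate shows inhibition of at least 40%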;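 note: 0% = neutral control wells and 100% = positive control wells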
MLL AF4-AF9 inh – inhibitors of AF4 peptide binding to AF9, primary screen, biochemical, AlphaScreen, biotin-AF4 peptide, FLAG-AF9, single point; 350,000 compounds, 0.47% hits; inhibition, % at 10 µM; AID 651704, 2012; Protein AF-9 (Homo sapiens), P42568;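 active = every replicate reaching a set inhibition limit, whatever the replicate mean, cut at about 25% in these data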;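 note: 0% = plate neutral control median and 100% = total signal loss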
Target sequence (P42568 whole entry, looked up): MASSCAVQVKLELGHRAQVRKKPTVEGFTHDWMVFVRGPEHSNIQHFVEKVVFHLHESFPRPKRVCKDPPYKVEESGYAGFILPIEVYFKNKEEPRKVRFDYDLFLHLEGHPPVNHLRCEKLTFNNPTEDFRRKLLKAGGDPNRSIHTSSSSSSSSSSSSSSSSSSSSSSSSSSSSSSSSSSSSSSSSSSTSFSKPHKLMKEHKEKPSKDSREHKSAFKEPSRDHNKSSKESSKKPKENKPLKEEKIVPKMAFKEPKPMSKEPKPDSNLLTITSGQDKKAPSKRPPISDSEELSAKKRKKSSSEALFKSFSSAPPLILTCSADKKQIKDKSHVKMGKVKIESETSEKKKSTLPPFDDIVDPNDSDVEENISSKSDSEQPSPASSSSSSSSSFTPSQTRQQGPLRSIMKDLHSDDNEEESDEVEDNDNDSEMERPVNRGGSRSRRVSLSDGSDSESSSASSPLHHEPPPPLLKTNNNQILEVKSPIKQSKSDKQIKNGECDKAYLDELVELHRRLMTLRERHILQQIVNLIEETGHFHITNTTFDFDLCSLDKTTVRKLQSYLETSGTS
EWS-Fli block – EWS/Fli-driven NR0B1 reporter inhibitors, primary screen, A673 cells, NR0B1 luciferase, luminescence, MLPCN library; viability-normalised; inhibition, % at 12.6 µM; 350,000 compounds, 0.67% hits;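 active = mean inhibition of at least 50% after viability correction, with every replicate also passing that limit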;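 note: firefly luciferase signal divided by Alamar Blue viability fluorescence both relative to DMSO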
* = called active by the depositor; ? = inconclusive; . = not tested or not shown; ! = not active in a repeat. This is a sample that favours compounds with a hit; in the whole collection about 2.1% have one here.

SMILES | INS-1E GSIS act | XiGFP reactiv | PAX8 inh HTS | PGC1a acetyl inh | MLL AF4-AF9 inh | EWS-Fli block
C[C@@H]1CN([C@H](C)CO)C(=O)c2cc(-c3ccccc3)cnc2O[C@H]1CN(C)Cc1ccccc1 | -5.3 | 0.3 | . | -10.2 | 5.9 | -0.6
CN1C(=O)c2cc(NC(=O)c3ccc(F)c(F)c3)ccc2OC[C@@H]2O[C@@H](CC(=O)N[C@@H]3CCN(Cc4ccccc4)C3)CC[C@H]21 | -10.6 | 0.1 | 13.7 | . | 10.8 | -5.1
C[C@H]1CC=CC[C@H](c2ccccc2)NC(=O)[C@H](Cc2ccccc2)N(C)C(=O)c2ccccc2O1 (mixture of isomers) | -5.7 | 0.1 | . | . | . | .
CC=Cc1ccc2n(c1=O)C[C@@H]1[C@@H](CO)[C@H](C(=O)NCCc3ccncc3)N(Cc3cncnc3)[C@H]21 (mixture of isomers) | -2.7 | 0.0 | 0.4 | 2.0 | -0.5 | 4.2
Cc1cc(C)cc(Cn2c3ccc(NC(=S)NCc4ccccc4F)cc3c(=O)n2C)c1 | 56.0* | 0.3 | 0.2 | 3.2 | -1.6 | 10.0
COc1ccc(CN(C)C[C@@H]2OCCCC[C@@H](C)Oc3ccc(NC(=O)Nc4ccc(OC)cc4)cc3C(=O)N([C@@H](C)CO)C[C@H]2C)cc1 | -24.3 | 2.7 | -8.2 | 7.0 | -1.3 | -5.4
COc1ccc2c(c1)[C@@]1(OCCC=C[C@H]1C)C(=O)N2C/C=C(\C)CCC=C(C)C | -22.0 | 0.7 | -13.0 | . | . | 2.3
CCCNC(=O)c1nnsc1S(=O)c1ccc(Cl)cc1 (centres undefined) | 115.1* | 0.7 | 79.2* | -147.5 | -0.1 | 40.7
COc1ccc(-n2nnnc2SCC(=O)NC2CC2)cc1 | 18.7 | 0.0 | 75.3* | . | -18.4 | 4.1
Cc1ccc(C)c(N2CCN(c3ncccc3[N+](=O)[O-])CC2)c1 | 7.3 | 0.0 | 61.5* | 27.1 | 21.4 | 0.2
CCn1c(=O)[nH]c(=O)c2c(N)c(C(=O)c3cc(F)ccc3F)sc21 | 55.5* | -0.2 | -70.4 | 7.1 | 1.8 | 19.6
COc1ccc(NC(=O)N(C)C[C@H]2OCCCC[C@@H](C)Oc3ccc(NS(=O)(=O)c4ccc(Cl)cc4)cc3C(=O)N([C@@H](C)CO)C[C@@H]2C)cc1 | -22.6 | 0.5 | 50.1 | -7.4 | 3.9 | 10.2
CCOC(=O)c1ccc2nc(Nc3nc4ccc(F)cc4s3)sc2c1 | . | 0.0 | 49.0 | . | -5.5 | 79.9*
NCC[C@@H]1CC[C@@H](NC(=O)c2ccccc2F)[C@H](CO)O1 | -2.6 | 0.8 | . | 2.8 | 3.2 | .
C=CC[C@H](CC(=O)N(CCO)Cc1ccccc1)C(=O)N[C@H](COC(=O)[C@H](CC=C)CC(=O)OC(C)(C)C)Cc1ccccc1 | -24.0 | 0.0 | 40.4 | . | -0.6 | 3.4
C[C@H](CO)N1C[C@H](C)[C@@H](CN(C)Cc2ccc(C(F)(F)F)cc2)Oc2ccc(NS(=O)(=O)c3ccc(Cl)cc3)cc2CC1=O | -7.0 | 0.0 | 101.9* | -11.0 | 2.1 | 40.0
C[C@H](CO)N1C[C@H](C)[C@@H](CN(C)S(=O)(=O)c2ccccc2)Oc2ccc(NS(C)(=O)=O)cc2CC1=O | 4.0 | -1.2 | -0.6 | -2.6 | -2.7 | -5.9
Cc1ccc(/C=C/C(=O)N2CCN(c3cccc(C(F)(F)F)c3)CC2)cc1 | . | 0.0 | 89.2* | . | 0.6 | 2.3
C(=NN1CCCCCC1)c1ccc2ccccc2n1 | 7.1 | 0.0 | . | 3.6 | 13.7 | 88.4*
NC(N)=N/N=C/c1ccc(Br)cc1 | 5.2 | 0.1 | -15.2 | . | 6.2 | 56.0*
CC1CCN(S(=O)(=O)c2ccc(C(=O)OCc3ccc4c(c3)OCO4)cc2)CC1 | 142.3* | . | . | -6.3 | . | .
Nc1ccn([C@@H]2O[C@H](CO)[C@@H](O)[C@@H]2O)c(=O)n1 | -2.4 | 1.0 | 36.1 | 2.6 | -4.0 | 43.1
COCCn1c(C)cc(C(=O)CSc2nnnn2C2CCCC2)c1C | -4.7 | -0.1 | 38.6 | . | -0.5 | 81.8*
Cc1cc(C)cc(Nc2nc3ccccc3c(=O)[nH]2)c1 | -4.9 | 0.0 | -10.7 | 13.2 | -0.7 | -10.1
CCC(=O)N(C)C[C@H]1Oc2cc(-c3ccccc3OC)ccc2S(=O)(=O)N([C@@H](C)CO)C[C@H]1C | 4.0 | 0.6 | -2.4 | 5.7 | 0.4 | -1.3
SMILES | INS-1E GSIS act | XiGFP reactiv | PAX8 inh HTS | PGC1a acetyl inh | MLL AF4-AF9 inh | EWS-Fli block
OC[C@H]1[C@@H](c2ccc(-c3ccccc3)cc2)[C@@H]2CN(Cc3ccccn3)CCCCN12 | 7.6 | 0.3 | -48.7 | 1.9 | 2.1 | -1.5
C/C(=N\NC(=O)CN1CCCCC1)c1cccc([N+](=O)[O-])c1 | . | 0.0 | -6.9 | . | 1.7 | -59.7
Cc1ccc(-c2c[n+](CC(=O)c3ccc(Br)cc3)c3n2CCCCC3)cc1 | -33.2 | 0.0 | 97.9* | 13.0 | -1.0 | 47.5
C#CCOCCOCCOCCNc1nc(N2CCN(C(=O)CCCCCCCCCCNC(=O)[C@@H](CCC(=O)O)n3cc(CCCCCN)nn3)CC2)nc(N2CCN(C(=O)CCCCCCCCCCNC(=O)[C@H](CO)n3cc(CCCCCN)nn3)CC2)n1 | . | . | . | 1.0 | . | .
C[C@@H]1CN([C@@H](C)CO)C(=O)c2cc(NS(=O)(=O)c3cccs3)ccc2O[C@@H]1CN(C)C(=O)Nc1ccc(F)cc1 | 24.1 | 0.3 | . | 0.6 | 47.1* | 0.2
CCOc1ccc(CCNC(=O)COC(=O)COc2cc(C)cc(C)c2)cc1OCC | 45.4* | 0.1 | -6.9 | 12.8 | -8.7 | 1.7
C[C@@H]1CCCCO[C@@H](CN(C)S(=O)(=O)c2ccc(F)cc2)[C@H](C)CN([C@@H](C)CO)C(=O)c2cc(NC(=O)CCC(F)(F)F)ccc2O1 | -5.5 | 0.0 | -14.2 | 4.1 | -5.8 | -2.4
CCc1ccccc1OCC(=O)Nc1ccc(N2CCCC2)cc1C | 6.9 | 37.5* | . | 4.1 | 7.9 | 9.7
CCc1ccc(N=CC23c4ccccc4C(c4ccccc42)C2C(=O)N(c4ccc(OC)cc4)C(=O)C23)cc1 (centres undefined) | . | . | 19.9 | 7.8 | . | .
O=S(=O)(CC(CN1CCCCC1)N1CCCCC1)c1ccc2ccccc2c1 (centres undefined) | 16.7 | 0.0 | 30.9 | 14.8 | 0.6 | 5.6
C[C@@H]1CN([C@H](C)CO)C(=O)c2cc(C#CCc3ccccc3)cnc2O[C@@H]1CN(C)Cc1ccccc1 | -16.7 | 0.1 | -15.5 | 1.3 | ? | -1.5
O=C(NC1CCCC1)N1CC(=O)N2[C@@H](CO)[C@H](c3ccc(-c4cccnc4)cc3)[C@@H]2C1 | 0.3 | 0.2 | . | -2.1 | -2.6 | 21.5
C[C@@H]1CCCCO[C@@H](CN(C)C)[C@@H](C)CN([C@@H](C)CO)C(=O)c2cc(NC(=O)CCC(F)(F)F)ccc2O1 | 19.5 | 0.0 | -15.9 | 10.0 | -2.9 | -1.3
Cc1cc[n+](CC(=O)c2ccc(NC(=O)c3ccccc3)cc2)c2ccccc12 | . | -0.1 | 79.6* | . | 8.5 | 21.8

High-throughput results from PubChem BioAssay.
